This is an account of results in ChEMBL document CHEMBL1287795, “Synthesis and biological evaluation of 1H-benzimidazol-5-ols as potent HBV inhibitors” (Bioorg Med Chem Lett, 2010).

The structures appear in SMILES notation.

Series [1] has as its system Hepatitis B virus. The series can be described thus: Antiviral activity against Hepatitis B virus infected in HepG2.2.15 assessed as inhibition of HBsAg production at <245.1 +/- 4.8 uM by EIA. In kind it is functional, organism-based. The settings on record: hepg2 2.2.15.
In series [2] the test system is Hepatitis B virus. Put plainly: Antiviral activity against Hepatitis B virus infected in HepG2.2.15 assessed as inhibition of HBV replication at <245.1 +/- 4.8 uM by quantitative Southern blot hybridization analysis. It is filed as functional, organism-based. The settings on record: hepg2 2.2.15.
Series [3] is described as follows: Cytotoxicity against human HepG2(2.2.15) after 9 days by neutral dye uptake method. In kind it is cell-based. The settings on record: HepG2(2.2.15) cells. Summed up:
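Confluent 2.2.15 cells were exposed to compound in culture medium for 9 consecutive days, with untreated controls on every plate. Viability was read as neutral red uptake by absorbance at 510 nm relative to untreated cells, giving CC50. Mean and SD of three separate experiments.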

The test system of series [4] is Hepatitis B virus. The series can be described thus: Antiviral activity against Hepatitis B virus infected in HepG2.2.15 assessed as inhibition of HBsAg production at <227.0 +/- 4.1 uM by EIA. It is filed as functional, organism-based. The settings on record: hepg2 2.2.15.
Series [5] relates to Hepatitis B virus. The series can be described thus: Antiviral activity against Hepatitis B virus infected in HepG2.2.15 assessed as inhibition of HBV replication at <227.0 +/- 4.1 uM by quantitative Southern blot hybridization analysis. It is filed as functional, organism-based. The settings on record: hepg2 2.2.15.
Series [6] relates to Hepatitis B virus. Put plainly: Antiviral activity against Hepatitis B virus infected in HepG2.2.15 assessed as inhibition of HBsAg production at <86.9 +/- 3.6 uM by EIA. It is filed as functional, organism-based. The settings on record: hepg2 2.2.15.
Series [7] concerns Hepatitis B virus. Put plainly: Antiviral activity against Hepatitis B virus infected in HepG2.2.15 assessed as inhibition of HBV replication at <86.9 +/- 3.6 uM by quantitative Southern blot hybridization analysis. In kind it is functional, organism-based. The settings on record: hepg2 2.2.15.
For series [8], the system named is Hepatitis B virus. Put plainly: Antiviral activity against Hepatitis B virus infected in HepG2.2.15 assessed as inhibition of HBsAg production by EIA. It is filed as functional, organism-based. The settings on record: HepG2 2.2.15. Summed up: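 HBsAg secreted into the medium by confluent 2.2.15 cultures (RPMI 1640, 2% FBS) measured by semiquantitative enzyme immunoassay eight days after the first of eight consecutive daily treatments. Medium and compound were renewed daily, with an untreated cell control. Gives the 50% inhibitory concentration; mean and SD from three separate experiments.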

The test system of series [9] is Hepatitis B virus. Put plainly: Antiviral activity against Hepatitis B virus infected in HepG2.2.15 assessed as inhibition of HBV replication at <209.8 +/- 4.7 uM by quantitative Southern blot hybridization analysis. In kind it is functional, organism-based. The settings on record: hepg2 2.2.15.
Series [10] is described as follows: Selectivity index, ratio of CC50 for human HepG2.2.15 cells to IC50 for inhibition of HBsAg production. It is filed as functional. In short, it runs like this:
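SI = CC50/IC50. CC50 is from neutral red uptake after 9 days of treatment. IC50 is from HBsAg EIA after eight daily doses, in 2.2.15 cells.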

The test system of series [11] is Hepatitis B virus. Put plainly: Antiviral activity against Hepatitis B virus infected in HepG2.2.15 assessed as inhibition of HBsAg production at <74.8 +/- 3.9 uM by EIA. The settings on record: hepg2 2.2.15. In kind it is functional, organism-based.
The test system of series [12] is Hepatitis B virus. The series can be described thus: Antiviral activity against Hepatitis B virus infected in HepG2.2.15 assessed as inhibition of HBV replication at <74.8 +/- 3.9 uM by quantitative Southern blot hybridization analysis. In kind it is functional, organism-based. The settings on record: hepg2 2.2.15.
For series [13], the system named is Hepatitis B virus. The series can be described thus: Antiviral activity against Hepatitis B virus infected in HepG2.2.15 assessed as inhibition of HBV replication at <64.5 +/- 2.8 uM by quantitative Southern blot hybridization analysis. In kind it is functional, organism-based. The settings on record: hepg2 2.2.15.
Series [14] relates to Hepatitis B virus. Put plainly: Antiviral activity against Hepatitis B virus infected in HepG2.2.15 assessed as inhibition of HBV replication by quantitative Southern blot hybridization analysis. It is filed as functional, organism-based. The settings on record: HepG2 2.2.15. Summed up:
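Confluent 2.2.15 cells in RPMI 1640 with 2% FBS, dosed daily for eight consecutive days, with medium and compound replaced each day; untreated cell control. Intracellular HBV DNA quantified by Southern blot hybridization eight days after first treatment. IC50 is 50% inhibitory concentration; mean and SD of three separate experiments.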

Series [15] in a line: Selectivity index, ratio of CC50 for human HepG2.2.15 cells to IC50 for inhibition of Hepatitis B virus DNA replication. It is filed as functional. In short, it runs like this: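 SI = CC50/IC50. CC50 is from neutral red uptake after 9 days of treatment. IC50 is from Southern blot of intracellular HBV DNA after eight daily doses, in 2.2.15 cells.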
Series [16] has as its system Hepatitis B virus. Put plainly: Antiviral activity against Hepatitis B virus infected in HepG2.2.15 assessed as inhibition of HBsAg production at <76.3 +/- 3.3 uM by EIA. The settings on record: hepg2 2.2.15. In kind it is functional, organism-based.
For series [17], the system named is Hepatitis B virus. Put plainly: Antiviral activity against Hepatitis B virus infected in HepG2.2.15 assessed as inhibition of HBsAg production at <101.2 +/- 3.8 by EIA. It is filed as functional, organism-based. The settings on record: hepg2 2.2.15.
The subject of series [18] is Hepatitis B virus. The series can be described thus: Antiviral activity against Hepatitis B virus infected in HepG2.2.15 assessed as inhibition of HBsAg production at <80.1 +/- 3.5 uM by EIA. It is filed as functional, organism-based. The settings on record: hepg2 2.2.15.
Series [19] deals with Hepatitis B virus. Put plainly: Antiviral activity against Hepatitis B virus infected in HepG2.2.15 assessed as inhibition of HBsAg production at <60.8 +/- 4.6 uM by EIA. In kind it is functional, organism-based. The settings on record: hepg2 2.2.15.

In general, IC50 refers to the point on the concentration scale where inhibition reaches its midpoint. As usually defined, the CC50 is the concentration at which the toxic effect on the cells reaches its halfway point. A higher CC50 goes with lower toxicity to the cells. Regarding `CN(C)Cc1c(O)ccc2c1nc(CSc1ccccc1)n2C`, the IC50 entry with Hepatitis B virus [1] and in the series with Hepatitis B virus [2] was “Not Active” each time. The molecule also returned a CC50 at 216 h in [3] of 245 µM.
Regarding `Cn1c(CSc2ccccc2)nc2c(CN3CCCC3)c(O)ccc21`, the IC50 result with Hepatitis B virus [4] and with Hepatitis B virus [5] was “Not Active” throughout. The molecule further gave a CC50 at 216 h in series [3] of 227 µM.
Take `Cn1c(CSc2ccccc2)nc2c(CN3CCOCC3)c(O)ccc21`: the IC50 entry with Hepatitis B virus [6] and with Hepatitis B virus [7] was “Not Active” throughout. The molecule further displayed a CC50 at 216 h in series [3] of 86.9 µM.
For `CN1CCN(Cc2c(O)ccc3c2nc(CSc2ccccc2)n3C)CC1`, the IC50 with Hepatitis B virus [8] is 27 µM; in the series on Hepatitis B virus [9], “Not Active”. Further, the “Selectivity Index” value in [10] stood at 7.8. Besides, the CC50 at 216 h in series [3] stood at 210 µM.
Turning to `Cn1c(CSc2ccc(F)cc2)nc2c(CN3CCCC3)c(O)ccc21`, the IC50 entry in the series with Hepatitis B virus [11] and in the series on Hepatitis B virus [12] was “Not Active” in each case. The molecule also had a CC50 at 216 h in series [3] of 74.8 µM.
With `CN1CCN(Cc2c(O)ccc3c2nc(CSc2ccc(F)cc2)n3C)CC1`, the IC50 in the series with Hepatitis B virus [8] was 10.7 µM; with Hepatitis B virus [13] it was “Not Active”. For the same molecule, in series [10], the “Selectivity Index” value was found to be 6. The same molecule had a CC50 at 216 h in series [3] of 64.5 µM.
As for `Cn1c(CSc2ccccc2)nc2c(Cn3ccnc3)c(O)ccc21`, the 50% inhibitory concentration (IC50) was 9.1 µM in the series on Hepatitis B virus [14] and “Not Active” in the series with Hepatitis B virus [16]. This molecule also displayed a CC50 at 216 h in series [3] of 76.3 µM. Also, the “Selectivity Index” value in [15] was found to be 8.4.
In the case of `Cc1nccn1Cc1c(O)ccc2c1nc(CSc1ccccc1)n2C`, the concentration for half-maximal inhibition (IC50) was 7.8 µM in the series on Hepatitis B virus [14] and “Not Active” with Hepatitis B virus [17]. In series [3], this molecule displayed a CC50 at 216 h of 101 µM. Besides, the “Selectivity Index” value in series [15] is recorded as 13.
`Cn1c(CSc2ccc(F)cc2)nc2c(Cn3ccnc3)c(O)ccc21`: the concentration for half-maximal inhibition (IC50) entry is “Not Active” in the series on Hepatitis B virus [18] and 11.6 µM in the series with Hepatitis B virus [14]. Moreover, in [3], the midpoint of cytotoxicity, the CC50 at 216 h, lay at 80.1 µM. Moreover, the “Selectivity Index” value in series [15] is listed as 6.9.
In the case of `Cc1ccc(SCc2nc3c(Cn4ccnc4)c(O)ccc3n2C)cc1`, the IC50 in the series with Hepatitis B virus [14] was 32.6 µM; in the series on Hepatitis B virus [19] it was “Not Active”. The molecule also returned a CC50 at 216 h in [3] of 60.8 µM. Also, the “Selectivity Index” value in series [15] stood at 1.9.
